Assay results pooled from the literature.
Protocols differ between the studies behind these lines.

SMILES	cell line	effect on	mode	method	time	endpoint	value
COc1ccc2c(c1)c(C(=O)C(=O)NCCc1c[nH]c3ccccc13)cn2Cc1ccc(Cl)cc1	C4-2	cell growth or viability		MTT		IC50	> 100 µM
COc1cc(O)c2c(=O)c(OC)c(-c3ccc(O)cc3)oc2c1	RBL-2H3	degranulation	inhibitor			IC50	80.4 µM
O=C(NCCc1c[nH]c2ccccc12)C(=O)c1cn(Cc2ccc(Cl)cc2)c2ccc(F)cc12	C4-2	cell growth or viability		MTT		IC50	> 100 µM
c1ccc([C@@H]2C[C@H]2NC2CCNCC2)cc1	MV4-11	cell growth or viability		resazurin	96 h	EC50	0.00048 µM
Cn1cncc1[C@@](N)(c1ccc(Cl)cc1)c1ccc2c(c1)c(-c1cccc(Cl)c1)cc(=O)n2C	HN-6	cell growth or viability			72 h	IC50	2.27 µM
CC(C)[C@@H]1NC(=O)[C@H](C)OC(=O)[C@@H](C(C)C)NC(=O)[C@@H](C(C)C)OC(=O)[C@H](C(C)C)NC(=O)[C@H](C)OC(=O)[C@@H](C(C)C)NC(=O)[C@@H](C(C)C)OC(=O)[C@H](C(C)C)NC(=O)[C@H](C)OC(=O)[C@@H](C(C)C)NC(=O)[C@@H](C(C)C)OC1=O	C6	cell growth or viability		SRB		IC50	0.024 µM
O=C(O)C(Cl)Cl	BCPAP	cell growth or viability		MTT	72 h	IC50	> 50 µM
c1ccc2c(NCCCCCCNc3c4ccccc4nc4ccccc34)c3ccccc3nc2c1	MDA-MB-468	cell growth or viability		MTT		IC50	0.096 µM
CCn1cc(C(=O)C(=O)NCCc2c[nH]c3ccccc23)c2ccccc21	C4-2	cell growth or viability		MTT		IC50	> 100 µM
Cc1c2cnccc2c(C)c2c1c1ccccc1n2CCCCCCNCc1ccccc1	MDA-MB-468	cell growth or viability		MTT		IC50	0.72 µM
COc1cccc2c1C(=O)c1c(O)c3c(c(O)c1C2=O)C[C@@](O)(C(=O)CO)C[C@@H]3O[C@H]1C[C@H](N)[C@H](O)[C@H](C)O1	C6	cell growth or viability		SRB	72 h	IC50	0.5 µM
